In ChEMBL document CHEMBL1135742, “Modification of the structure of a metallopeptide: synthesis and biological evaluation of (111)In-labeled DOTA-conjugated rhenium-cyclized alpha-MSH analogues” (J Med Chem, 2002):

Key:
Format in all cases: functional, organism-based
Mus musculus [1] = species on record: Mus musculus; assay: Radioactivity uptake in the pancreas was expressed as a percentage of the injected radioactive dose per gram of tissue (% ID/g) in B16/F1 Murine Melanoma-Bearing C57 Mice at 4 h
Method in brief: (§1)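 C57 BL/6 female mice (7–8 weeks) carried B16/F1 tumours from 1×10^6 cells given s.c. in the right flank; tumours were ~500 mg at 9–10 days. Each mouse received […] of HPLC-purified, neutralized 111In-DOTA peptide via the tail vein. Mice were killed at 0.5, 2, 4 or 24 h pi. Tissues were weighed and γ-counted, expressed as % ID/g; ratios were tumor/tissue % ID/g.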

Mus musculus [2] = species on record: Mus musculus; assay: Radioactivity uptake in the kidneys was expressed as a percentage of the injected radioactive dose per gram of tissue (% ID/g) in B16/F1 Murine Melanoma-Bearing C57 Mice at 4 h; conditions: Kidney; method in brief: as §1
Mus musculus [3] = species on record: Mus musculus; assay: Uptake of [111In]-labeled compound in liver at 2 hr pi in the presence of […]
Method in brief: (§2)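 C57 BL/6 female mice, 7–8 weeks old, inoculated s.c. in right flank with 1×10^6 B16/F1 melanoma cells. Used 9–10 days later at tumor weight ~500 mg. […] HPLC-purified 111In-DOTA peptide (neutral pH) given via tail vein, with or without […]. Killed 2 h pi. Tissues weighed and gamma-counted. Uptake expressed as % ID/g.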

Mus musculus [4] = species on record: Mus musculus; assay: Uptake of [111In]-labeled compound in muscle at 2 h pi in the presence of […]; conditions: Muscle tissue; method in brief: as §2
Mus musculus [5] = species on record: Mus musculus; assay: Radioactivity uptake in the kidneys was expressed as a percentage of the injected radioactive dose per gram of tissue (% ID/g) in B16/F1 Murine Melanoma-Bearing C57 Mice at 24 h; conditions: Kidney; method in brief: as §1
Mus musculus [6] = species on record: Mus musculus; assay: Radioactivity uptake in the spleen was expressed as a percentage of the injected radioactive dose per gram of tissue (% ID/g) in B16/F1 Murine Melanoma-Bearing C57 Mice at 2 h; method in brief: as §1
Mus musculus [7] = species on record: Mus musculus; assay: Radioactivity uptake in the heart was expressed as a percentage of the injected radioactive dose per gram of tissue (% ID/g) in B16/F1 Murine Melanoma-Bearing C57 Mice at 2 h; method in brief: as §1
Mus musculus [8] = species on record: Mus musculus; assay: Radioactivity uptake in the lungs was expressed as a percentage of the injected radioactive dose per gram of tissue (% ID/g) in B16/F1 Murine Melanoma-Bearing C57 Mice at 2 h; conditions: Lung; method in brief: as §1
Mus musculus [9] = species on record: Mus musculus; assay: Uptake of [111In]-labeled compound in heart at 2 hr pi in the absence of […]; method in brief: as §2
Mus musculus [10] = species on record: Mus musculus; assay: Uptake Ratio of Tumor/muscle (each in % ID/g) in B16/F1 Murine Melanoma-Bearing C57 Mice at 4 h; conditions: Muscle tissue
Method in brief: (§3)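 Female C57 BL/6 mice, 7–8 weeks old, carried subcutaneous right-flank B16/F1 tumors from 1×10^6 cells and were used 9–10 days later at ~500 mg tumor weight. Each received […] of HPLC-purified, pH-neutralized ¹¹¹In-DOTA peptide by tail vein. Tumor and organs were excised at the stated time, weighed and γ-counted. Each tissue was taken as % ID/g, and tumor/normal-tissue ratios were formed from these values.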

Mus musculus [11] = species on record: Mus musculus; assay: Uptake Ratio of Tumor/blood (each in % ID/g) in B16/F1 Murine Melanoma-Bearing C57 Mice at 2 h; method in brief: as §1
Mus musculus [12] = species on record: Mus musculus; assay: Uptake of [111In]-labeled compound in muscle at 2 hr pi in the absence of […]; conditions: Muscle tissue; method in brief: as §2
Mus musculus [13] = species on record: Mus musculus; assay: Uptake Ratio of Tumor/lungs (each in % ID/g) in B16/F1 Murine Melanoma-Bearing C57 Mice at 0.5 h; method in brief: as §3
Mus musculus [14] = species on record: Mus musculus; assay: Uptake of [111In]-labeled compound in blood at 2 hr pi in the absence of […]; method in brief: as §2
Mus musculus [15] = species on record: Mus musculus; assay: Uptake of [111In]-labeled compound in kidney at 2 hr pi in the absence of […]; method in brief: as §2
Mus musculus [16] = species on record: Mus musculus; assay: Uptake Ratio of Tumor/lungs (each in % ID/g) in B16/F1 Murine Melanoma-Bearing C57 Mice at 2 h; method in brief: as §3
Mus musculus [17] = species on record: Mus musculus; assay: Uptake Ratio of Tumor/liver (each in % ID/g) in B16/F1 Murine Melanoma-Bearing C57 Mice at 24 h; method in brief: as §1
Mus musculus [18] = species on record: Mus musculus; assay: Uptake of [111In]-labeled compound in spleen at 2 hr pi in the presence of 10 mg NDP; method in brief: as §2
Mus musculus [19] = species on record: Mus musculus; assay: Uptake of [111In]-labeled compound in pancreas at 2 hr pi in the presence of 10 mg NDP; method in brief: as §2
Mus musculus [20] = species on record: Mus musculus; assay: Radioactivity uptake in the blood was expressed as a percentage of the injected radioactive dose per gram of tissue (% ID/g) in B16/F1 Murine Melanoma-Bearing C57 Mice at 2 h; method in brief: as §1
Mus musculus [21] = species on record: Mus musculus; assay: Radioactivity uptake in the heart was expressed as a percentage of the injected radioactive dose per gram of tissue (% ID/g) in B16/F1 Murine Melanoma-Bearing C57 Mice at 4 h; method in brief: as §1
Mus musculus [22] = species on record: Mus musculus; assay: Uptake of [111In]-labeled compound in tumor at 2 hr pi in the presence of 10 mg NDP; method in brief: as §2
Mus musculus [23] = species on record: Mus musculus; assay: Radioactivity uptake in the liver was expressed as a percentage of the injected radioactive dose per gram of tissue (% ID/g) in B16/F1 Murine Melanoma-Bearing C57 Mice at 24 h; method in brief: as §1
Mus musculus [24] = species on record: Mus musculus; assay: Uptake of [111In]-labeled compound in lung at 2 hr pi in the absence of […]; method in brief: as §2
Mus musculus [25] = species on record: Mus musculus; assay: Uptake of [111In]-labeled compound in kidney at 2 hr pi in the presence of […]; method in brief: as §2
Mus musculus [26] = species on record: Mus musculus; assay: Radioactivity uptake in the liver was expressed as a percentage of the injected radioactive dose per gram of tissue (% ID/g) in B16/F1 Murine Melanoma-Bearing C57 Mice at 0.5 h; method in brief: as §1
Mus musculus [27] = species on record: Mus musculus; assay: Radioactivity uptake in the heart was expressed as a percentage of the injected radioactive dose per gram of tissue (% ID/g) in B16/F1 Murine Melanoma-Bearing C57 Mice at 0.5 h; method in brief: as §1
Mus musculus [28] = species on record: Mus musculus; assay: Radioactivity uptake in the tumor was expressed as a percentage of the injected radioactive dose per gram of tissue (% ID/g) in B16/F1 Murine Melanoma-Bearing C57 Mice at 0.5 h; method in brief: as §1
Mus musculus [29] = species on record: Mus musculus; assay: Radioactivity uptake in the tumor was expressed as a percentage of the injected radioactive dose per gram of tissue (% ID/g) in B16/F1 Murine Melanoma-Bearing C57 Mice at 4 h; method in brief: as §1
Mus musculus [30] = species on record: Mus musculus; assay: Radioactivity uptake in the lungs was expressed as a percentage of the injected radioactive dose per gram of tissue (% ID/g) in B16/F1 Murine Melanoma-Bearing C57 Mice at 4 h; conditions: Lung; method in brief: as §1
Mus musculus [31] = species on record: Mus musculus; assay: Radioactivity uptake in the muscle was expressed as a percentage of the injected radioactive dose per gram of tissue (% ID/g) in B16/F1 Murine Melanoma-Bearing C57 Mice at 0.5 h; method in brief: as §1
Mus musculus [32] = species on record: Mus musculus; assay: Radioactivity uptake in the pancreas was expressed as a percentage of the injected radioactive dose per gram of tissue (% ID/g) in B16/F1 Murine Melanoma-Bearing C57 Mice at 0.5 h; method in brief: as §1
Mus musculus [33] = species on record: Mus musculus; assay: Uptake Ratio of Tumor/kidneys (each in % ID/g) in B16/F1 Murine Melanoma-Bearing C57 Mice at 24 h; conditions: Kidney; method in brief: as §1

Substance	ID/g (Mus musculus [1]) [%]	ID/g (Mus musculus [2]) [%]	ID/g (Mus musculus [5]) [%]	ID/g (Mus musculus [6]) [%]	ID/g (Mus musculus [7]) [%]	ID/g (Mus musculus [8]) [%]	Uptake ratio (Mus musculus [10])	Uptake ratio (Mus musculus [11])	Uptake ratio (Mus musculus [13])	Uptake ratio (Mus musculus [16])	Uptake ratio (Mus musculus [17])	ID/g (Mus musculus [20]) [%]	ID/g (Mus musculus [21]) [%]	ID/g (Mus musculus [23]) [%]	ID/g (Mus musculus [26]) [%]	ID/g (Mus musculus [27]) [%]	ID/g (Mus musculus [28]) [%]	ID/g (Mus musculus [29]) [%]	ID/g (Mus musculus [30]) [%]	ID/g (Mus musculus [31]) [%]	further results
DOTA-ReCCEHdFRWCRPV-NH2	0.015	7.37	5.64	0.27	0.07	0.3	193	93.7	11.1	65.4	25.6	0.21	0.054	0.32	0.66	0.76	16.6	17.4	0.13	0.39	ID/g (Mus musculus [3]): 1.61%; ID/g (Mus musculus [4]): 0.18%; ID/g (Mus musculus [9]): 0.07%; ID/g (Mus musculus [12]): 0.03%; ID/g (Mus musculus [14]): 0.21%; ID/g (Mus musculus [15]): 8.72%; ID/g (Mus musculus [18]): 0.47%; ID/g (Mus musculus [19]): 0.11%; ID/g (Mus musculus [22]): 1.95%; ID/g (Mus musculus [24]): 0.3%; ID/g (Mus musculus [25]): 11.2%; ID/g (Mus musculus [32]): 0.41%; Uptake ratio (Mus musculus [33]): 1.5
DOTA-ReCCEHdFRWCKPV-NH2	0.043	9.27	5.64	0.09	0.066	0.18	159	196	6.6	69.4	32.7	0.065	0.12	0.16	0.59	0.72	10.4	9.46	0.11	0.42	ID/g (Mus musculus [32]): 0.62%; Uptake ratio (Mus musculus [33]): 0.88
DOTA-ReCCEHdFRWCKPV-OH	0.074	8.7	7.35	0.2	0.058	0.18	277	143	9	52.8	18.5	0.11	0.12	0.17	0.45	0.68	10.4	9.27	0.1	0.39	ID/g (Mus musculus [32]): 0.39%; Uptake ratio (Mus musculus [33]): 0.43
